Test results reported in ChEMBL document CHEMBL1142148, “Antibiotic susceptibility profile of bifidobacteria as affected by oxgall, acid, and hydrogen peroxide stress” (2007).
In brackets after ≈: the same amount, converted by molar mass.

Key:
Bifidobacterium bifidum [1] = assay: Antimicrobial activity against 90 mins oxgall-stressed Bifidobacterium bifidum R0071 after 18 hrs; assay type: functional
In short: (§1)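 Cells pelleted from mid-log MRS culture and resuspended in MRS (initial pH 6.5) with 0.3% (wt/vol) oxgall for 90 min anaerobically at 37°C. They were then regrown in MRS pH 6.5 for 24 h (footnote: 18 h) anaerobically and tested for MIC by the same broth microdilution assay. Median of four repetitions.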

[2] = tested on: Bifidobacterium thermophilum; assay: Antimicrobial activity against 90 mins oxgall-stressed Bifidobacterium thermophilum ATCC 25866 after 18 hrs; assay type: functional; in short: as §1
Bifidobacterium bifidum [3] = assay: Antimicrobial activity against Bifidobacterium bifidum R0071; assay type: functional
In short: (§2)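 Broth microdilution in MRS plus 0.05% L-cysteine-HCl. Mid-log culture adjusted to OD650 0.1, giving about 2.5 × 10^4 to 5.0 × 10^4 CFU/well, then added to twofold serial dilutions of agent. Plates incubated anaerobically at 37°C for 18 h and read at OD650. MIC is the lowest concentration matching the uninoculated blank OD, taken as the median of four repeats.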

Bifidobacterium bifidum [4] = assay: Antimicrobial activity against Bifidobacterium bifidum BB12; assay type: functional; in short: as §2
[5] = Antimicrobial activity against 90 mins oxgall-stressed Bifidobacterium infantis ATCC 15697 after 18 hrs; assay type: functional, Bifidobacterium longum subsp. infantis; details: Bifidobacterium longum; in short: as §1
Bifidobacterium longum [6] = assay: Antimicrobial activity against 90 mins hydrogen peroxide-stressed Bifidobacterium longum P/N 601377 after 18 hrs; assay type: functional
In short: (§3)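 Stress applied for 90 min at 37°C under anaerobic conditions, using MRS (initial pH 6.5) containing H2O2 at each strain's own inhibitory concentration. The H2O2 level was set beforehand by microplate tolerance testing. Challenged cells were regrown in MRS for 24 h (footnote: 18 h) before MIC testing by broth microdilution. Median of four repetitions.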

Bifidobacterium breve [7] = assay: Antimicrobial activity against Bifidobacterium breve R0070; assay type: functional; in short: as §2
Bifidobacterium breve [8] = assay: Antimicrobial activity against 90 mins oxgall-stressed Bifidobacterium breve R0070 after 18 hrs; assay type: functional; in short: as §1
Bifidobacterium breve [9] = assay: Antimicrobial activity against 60 min 1 M HCl-stressed Bifidobacterium breve ATCC 15700 after 18 hrs; assay type: functional
In short: (§4)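 Mid-log MRS culture pelleted and resuspended in MRS broth brought to pH 2.0 with 1 M HCl, held anaerobically at 37°C for 60 min, then subcultured in MRS (pH 6.5) for 24 h anaerobically before MIC testing by broth microdilution (as for unstressed cells). Table footnote gives 18 h anaerobic regrowth after the stress. MIC is the median of four repetitions.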

Bifidobacterium longum [10] = assay: Antimicrobial activity against 90 mins oxgall-stressed Bifidobacterium longum ATCC 15708 after 18 hrs; assay type: functional; in short: as §1
[11] = tested on: Bifidobacterium pseudolongum; assay: Antimicrobial activity against 90 mins oxgall-stressed Bifidobacterium pseudolongum ATCC 25562 after 18 hrs; assay type: functional; in short: as §1
Bifidobacterium breve [12] = assay: Antimicrobial activity against Bifidobacterium breve ATCC 15700; assay type: functional; in short: as §2
Bifidobacterium longum [13] = assay: Antimicrobial activity against 60 min 1 M HCl-stressed Bifidobacterium longum P/N 601377 after 18 hrs; assay type: functional; in short: as §4
Bifidobacterium bifidum [14] = assay: Antimicrobial activity against 90 mins hydrogen peroxide-stressed Bifidobacterium bifidum BB12 after 18 hrs; assay type: functional; in short: as §3
[15] = tested on: Bifidobacterium pseudolongum; assay: Antimicrobial activity against 60 min 1 M HCl-stressed Bifidobacterium pseudolongum ATCC 25562 after 18 hrs; assay type: functional; in short: as §4
Bifidobacterium animalis [16] = assay: Antimicrobial activity against 90 mins oxgall-stressed Bifidobacterium animalis ATCC 27536 after 18 hrs; assay type: functional; in short: as §1
[17] = tested on: Bifidobacterium thermophilum; assay: Antimicrobial activity against 60 min 1 M HCl-stressed Bifidobacterium thermophilum ATCC 25866 after 18 hrs; assay type: functional; in short: as §4
Bifidobacterium longum [18] = assay: Antimicrobial activity against Bifidobacterium longum P/N 601377; assay type: functional; in short: as §2
Bifidobacterium breve [19] = assay: Antimicrobial activity against 90 mins oxgall-stressed Bifidobacterium breve ATCC 15700 after 18 hrs; assay type: functional; in short: as §1
Bifidobacterium longum [20] = assay: Antimicrobial activity against 90 mins oxgall-stressed Bifidobacterium longum ATCC 15707 after 18 hrs; assay type: functional; in short: as §1
[21] = tested on: Bifidobacterium thermophilum; assay: Antimicrobial activity against 90 mins hydrogen peroxide-stressed Bifidobacterium thermophilum ATCC 25866 after 18 hrs; assay type: functional; in short: as §3
Bifidobacterium longum [22] = assay: Antimicrobial activity against 90 mins oxgall-stressed Bifidobacterium longum P/N 601377 after 18 hrs; assay type: functional; in short: as §1
Bifidobacterium longum [23] = assay: Antimicrobial activity against Bifidobacterium longum ATCC 15707; assay type: functional; in short: as §2
Bifidobacterium longum [24] = assay: Antimicrobial activity against Bifidobacterium longum ATCC 15708; assay type: functional; in short: as §2
Bifidobacterium animalis [25] = assay: Antimicrobial activity against 60 min 1 M HCl-stressed Bifidobacterium animalis ATCC 27536 after 18 hrs; assay type: functional; in short: as §4
Bifidobacterium longum [26] = assay: Antimicrobial activity against 90 mins hydrogen peroxide-stressed Bifidobacterium longum ATCC 15707 after 18 hrs; assay type: functional; in short: as §3
[27] = tested on: Bifidobacterium pseudolongum; assay: Antimicrobial activity against Bifidobacterium pseudolongum ATCC 25562; assay type: functional; in short: as §2
Bifidobacterium bifidum [28] = assay: Antimicrobial activity against Bifidobacterium bifidum ATCC 15696; assay type: functional; in short: as §2
Bifidobacterium bifidum [29] = assay: Antimicrobial activity against 60 min 1 M HCl-stressed Bifidobacterium bifidum R0071 after 18 hrs; assay type: functional; in short: as §4
[30] = Antimicrobial activity against Bifidobacterium infantis ATCC 15697; assay type: functional, Bifidobacterium longum subsp. infantis; details: Bifidobacterium longum; in short: as §2
Bifidobacterium animalis [31] = assay: Antimicrobial activity against 90 mins hydrogen peroxide-stressed Bifidobacterium animalis ATCC 27536 after 18 hrs; assay type: functional; in short: as §3
Bifidobacterium breve [32] = assay: Antimicrobial activity against 60 min 1 M HCl-stressed Bifidobacterium breve R0070 after 18 hrs; assay type: functional; in short: as §4
Bifidobacterium breve [33] = assay: Antimicrobial activity against 90 mins hydrogen peroxide-stressed Bifidobacterium breve R0070 after 18 hrs; assay type: functional; in short: as §3
[34] = Antimicrobial activity against 60 min 1 M HCl-stressed Bifidobacterium infantis ATCC 15697 after 18 hrs; assay type: functional, Bifidobacterium longum subsp. infantis; details: Bifidobacterium longum; in short: as §4
Bifidobacterium breve [35] = assay: Antimicrobial activity against 90 mins hydrogen peroxide-stressed Bifidobacterium breve ATCC 15700 after 18 hrs; assay type: functional; in short: as §3
Bifidobacterium longum [36] = assay: Antimicrobial activity against 60 min 1 M HCl-stressed Bifidobacterium longum R0175 after 18 hrs; assay type: functional; in short: as §4
[37] = tested on: Bifidobacterium thermophilum; assay: Antimicrobial activity against Bifidobacterium thermophilum ATCC 25866; assay type: functional; in short: as §2
Bifidobacterium longum [38] = assay: Antimicrobial activity against Bifidobacterium longum R0175; assay type: functional; in short: as §2
Bifidobacterium longum [39] = assay: Antimicrobial activity against 90 mins hydrogen peroxide-stressed Bifidobacterium longum ATCC 15708 after 18 hrs; assay type: functional; in short: as §3
Bifidobacterium bifidum [40] = assay: Antimicrobial activity against 60 min 1 M HCl-stressed Bifidobacterium bifidum BB12 after 18 hrs; assay type: functional; in short: as §4
Bifidobacterium longum [41] = assay: Antimicrobial activity against 60 min 1 M HCl-stressed Bifidobacterium longum ATCC 15707 after 18 hrs; assay type: functional; in short: as §4
Bifidobacterium bifidum [42] = assay: Antimicrobial activity against 90 mins oxgall-stressed Bifidobacterium bifidum BB12 after 18 hrs; assay type: functional; in short: as §1
Bifidobacterium longum [43] = assay: Antimicrobial activity against 90 mins hydrogen peroxide-stressed Bifidobacterium longum R0175 after 18 hrs; assay type: functional; in short: as §3
Bifidobacterium animalis [44] = assay: Antimicrobial activity against Bifidobacterium animalis ATCC 27536; assay type: functional; in short: as §2
Bifidobacterium bifidum [45] = assay: Antimicrobial activity against 90 mins oxgall-stressed Bifidobacterium bifidum ATCC 15696 after 18 hrs; assay type: functional; in short: as §1
Bifidobacterium bifidum [46] = assay: Antimicrobial activity against 90 mins hydrogen peroxide-stressed Bifidobacterium bifidum R0071 after 18 hrs; assay type: functional; in short: as §3
Bifidobacterium longum [47] = assay: Antimicrobial activity against 90 mins oxgall-stressed Bifidobacterium longum R0175 after 18 hrs; assay type: functional; in short: as §1

In the case of `Cc1onc(-c2ccccc2Cl)c1C(=O)N[C@@H]1C(=O)N2[C@@H]1SC(C)(C)[C@@H]2C(=O)O` [CLOXACILLIN], the MIC (Bifidobacterium bifidum [1]) is reported as 62.5 µg/mL (≈ 143 µM), the MIC [2] is reported as 62.5 µg/mL (≈ 143 µM) and the MIC (Bifidobacterium bifidum [3]) is reported as 15.6 µg/mL (≈ 35.8 µM). For the same compound, the MIC (Bifidobacterium bifidum [4]) was 0.98 µg/mL (≈ 2.25 µM), the MIC [5] was 125 µg/mL (≈ 287 µM) and the MIC (Bifidobacterium longum [6]) was 31.2 µg/mL (≈ 71.6 µM). For the same compound, the MIC (Bifidobacterium breve [7]) was 31.2 µg/mL (≈ 71.6 µM), the MIC (Bifidobacterium breve [8]) was 31.2 µg/mL (≈ 71.6 µM) and the MIC (Bifidobacterium breve [9]) was 125 µg/mL (≈ 287 µM). The MIC (Bifidobacterium longum [10]) was 125 µg/mL (≈ 287 µM), the MIC [11] was 62.5 µg/mL (≈ 143 µM) and the MIC (Bifidobacterium breve [12]) was 15.6 µg/mL (≈ 35.8 µM). It also gave an MIC (Bifidobacterium longum [13]) of 0.98 µg/mL (≈ 2.25 µM), an MIC (Bifidobacterium bifidum [14]) of 1.9 µg/mL (≈ 4.36 µM) and an MIC [15] of 0.98 µg/mL (≈ 2.25 µM). For the same compound, the MIC (Bifidobacterium animalis [16]) was 125 µg/mL (≈ 287 µM), the MIC [17] was 31.2 µg/mL (≈ 71.6 µM) and the MIC (Bifidobacterium longum [18]) was 31.2 µg/mL (≈ 71.6 µM). It also gave an MIC (Bifidobacterium breve [19]) of 3.9 µg/mL (≈ 8.95 µM), an MIC (Bifidobacterium longum [20]) of 125 µg/mL (≈ 287 µM) and an MIC [21] of 7.8 µg/mL (≈ 17.9 µM). The MIC (Bifidobacterium longum [22]) was 62.5 µg/mL (≈ 143 µM), the MIC (Bifidobacterium longum [23]) was 15.6 µg/mL (≈ 35.8 µM) and the MIC (Bifidobacterium longum [24]) was 7.8 µg/mL (≈ 17.9 µM). It also gave an MIC (Bifidobacterium animalis [25]) of 3.9 µg/mL (≈ 8.95 µM), an MIC (Bifidobacterium longum [26]) of 0.98 µg/mL (≈ 2.25 µM) and an MIC [27] of 3.9 µg/mL (≈ 8.95 µM). The MIC (Bifidobacterium bifidum [28]) was 7.8 µg/mL (≈ 17.9 µM), the MIC (Bifidobacterium bifidum [29]) was 15.6 µg/mL (≈ 35.8 µM) and the MIC [30] was 15.6 µg/mL (≈ 35.8 µM). For the same compound, the MIC (Bifidobacterium animalis [31]) was 3.9 µg/mL (≈ 8.95 µM), the MIC (Bifidobacterium breve [32]) was 15.6 µg/mL (≈ 35.8 µM) and the MIC (Bifidobacterium breve [33]) was 15.6 µg/mL (≈ 35.8 µM). The MIC [34] was 125 µg/mL (≈ 287 µM), the MIC (Bifidobacterium breve [35]) was 3.9 µg/mL (≈ 8.95 µM) and the MIC (Bifidobacterium longum [36]) was 0.98 µg/mL (≈ 2.25 µM). The MIC [37] was 15.6 µg/mL (≈ 35.8 µM), the MIC (Bifidobacterium longum [38]) was 62.5 µg/mL (≈ 143 µM) and the MIC (Bifidobacterium longum [39]) was 7.8 µg/mL (≈ 17.9 µM). It also gave an MIC (Bifidobacterium bifidum [40]) of 0.98 µg/mL (≈ 2.25 µM), an MIC (Bifidobacterium longum [41]) of 15.6 µg/mL (≈ 35.8 µM) and an MIC (Bifidobacterium bifidum [42]) of 1.9 µg/mL (≈ 4.36 µM). It also gave an MIC (Bifidobacterium longum [43]) of 31.2 µg/mL (≈ 71.6 µM), an MIC (Bifidobacterium animalis [44]) of 3.9 µg/mL (≈ 8.95 µM) and an MIC (Bifidobacterium bifidum [45]) of 62.5 µg/mL (≈ 143 µM). For the same compound, the MIC (Bifidobacterium bifidum [46]) was 31.2 µg/mL (≈ 71.6 µM) and the MIC (Bifidobacterium longum [47]) was 125 µg/mL (≈ 287 µM).
